Source: PMC3947130 (Molecular cancer therapeutics, 2013)
“Also recorded” adds a separate entry of the source.

Experiments:
MDA-MB-231 cells = test: TRAIL-induced killing / TRAIL sensitization, cell viability; format: cell-based, human
Outline: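 MDA-MB-231 cells in DMEM/10% FBS seeded at 5000 cells/well and left to attach overnight. Pre-treated 4 h at 37°C with vehicle (0.1% DMSO) or 5 μM test compound, then TRAIL (up to 100 ng/mL) added for 20 h at 37°C. After 30 min at room temperature, CellTiter-Glo luminescence read. At least triplicate, at least three independent times.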

[1] = tested on: non-canonical NF-κB pathway; test: Immunoblot of non-canonical NF-κB pathway; format: cell-based, human; details: MDA-MB-231 cells, 5 μM, 24 h, Fig. 4D
Outline: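 MDA-MB-231 cells grown in DMEM with 10% FBS, exposed to vehicle or 5 μM test compound for 24 h. Cell protein extracts immunoblotted for NIK, phospho-NF-κB2, NF-κB2 and cIAP-1/-2, with Erk 1/2 as loading control. HRP-conjugated anti-rabbit or anti-mouse secondary applied for 1 h, then enhanced chemiluminescence detection.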

In the case of O=Cc1coc2ccccc2c1=O [3-FC, reference compound], the “sensitization to TRAIL” value (MDA-MB-231 cells; 3-FC alone with TRAIL, Supp. Fig. S1D) is reported as “results in sensitization to TRAIL” and the “sensitization to TRAIL with IAP inhibition” value (MDA-MB-231 cells; 3-FC together with IAP inhibition, Supp. Fig. S1D) is reported as “induces even greater sensitization”.

With Cc1ccc(S(=O)(=O)/C=C/C#N)cc1 [BAY 11-7082, reference compound] the “effect of IKK inhibition in the model systems” value (MDA-MB-231 cells; data not shown) was “failed to have any effect”.

For CC(C)[C@H](NC(=O)[C@H](C)N)C(=O)N[C@@H](C)C(=O)NNc1ccccc1 [MLS-0412113], the “sensitization to TRAIL-mediated cell killing” value (MDA-MB-231 cells; 5 μM pre-treatment 4 h, then TRAIL 20 h, Fig. 2B) was “no activity; also recorded: lacked TRAIL sensitizing ability altogether”.

In the case of CN[C@@H](C)C(=O)N[C@H]1CCO[C@H]2CC(C)(C)[C@@H](C(=O)N[C@@H]3CCCc4ccccc43)N2C1=O [SBI-0636457], the NIK levels [1] is reported as “profound induction of NIK levels” and the “phosphorylation and processing of NF-κB2” value [1] is reported as “enhanced phosphorylation and processing of NF-κB2”.

B1: Tumor Necrosis Factor Related Apoptosis Inducing Ligand (protein, UniProt P50591 1-281, looked up)
Tumor necrosis factor ligand …: MAMMEVQGGPSLGQTCVLIVIFTVLLQSLCVAVTYVYFTNELKQMQDKYSKSGIACFLKEDDSYWDPNDEESMNSPCWQVKWQLRQLVRKMILRTSEETISTVQEKQQNISPLVRERGPQRVAAHITGTRGRSNTLSSPNSKNEKALGRKINSWESSRSGHSFLSNLHLRNGELVIHEKGFYYIYSQTYFRFQEEIKENTKNDKQMVQYIYKYTSYPDPILLMKSARNSCWSKDAEYGLYSIYQGGIFELKENDRIFVSVTNEHLIDMDHEASFFGAFLVG
B1 was tested, and the “cell death by TRAIL alone” value (MDA-MB-231 cells; TRAIL alone, up to 100 ng/mL, 20 h, Fig. 2B) was “fails to induce appreciable cell death”.
